Calls of active or inactive are those of the source. The rule behind the calls is not given here.
Columns and labels:
[1] = Cytotoxicity in renal SN12C cell line.; format: functional; conditions: Homo sapiens
In short: (§1)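 NCI screen of roughly 55 human cancer cell lines from diverse tumor origins, tested over 10^-4 to 10^-8 M. GI50 is the concentration giving 50% growth inhibition.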

[2] = Cytotoxicity in colon HCT116 cell line.; format: functional; conditions: Homo sapiens, HCT-116; in short: as §1
[3] = tested on: Panel (Carcinoma cell lines); test: Mean graph mid point for growth inhibition of all human cancer cell lines tested.; format: functional; design: unit: µM
In short: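 NCI screen of roughly 55 human cancer cell lines, test range 10^-4 to 10^-8 M. Mean graph midpoint is the average GI50 over all cell lines successfully tested. GI50 values below or above the range are set to 10^-8 M or 10^-4 M.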

[4] = Cytotoxicity in melanoma UACC-62 cell line.; format: functional; conditions: Homo sapiens; in short: as §1
[5] = Cytotoxicity in lung HOP-62 cell line.; format: functional; conditions: Homo sapiens; in short: as §1
[6] = Cytotoxicity in ovarian OVCAR-3 cell line.; format: functional; conditions: Homo sapiens; in short: as §1
[7] = Cytotoxicity in breast MDA-MB-435 cell line.; format: functional; conditions: Homo sapiens; in short: as §1
[8] = Cytotoxicity in CNS SF-539 cell line.; format: functional; conditions: Homo sapiens; in short: as §1
[9] = Cytotoxicity in prostate DU-145 cell line.; format: functional; conditions: Homo sapiens; in short: as §1
[10] = molecular target: T1, DNA topoisomerase 1 (Homo sapiens) (UniProt P11387); test: DNA topoisomerase I mediated cleavage activity tested up to a concentration of 100 uM; Greater activity than compound 1
T1 sequence (whole entry): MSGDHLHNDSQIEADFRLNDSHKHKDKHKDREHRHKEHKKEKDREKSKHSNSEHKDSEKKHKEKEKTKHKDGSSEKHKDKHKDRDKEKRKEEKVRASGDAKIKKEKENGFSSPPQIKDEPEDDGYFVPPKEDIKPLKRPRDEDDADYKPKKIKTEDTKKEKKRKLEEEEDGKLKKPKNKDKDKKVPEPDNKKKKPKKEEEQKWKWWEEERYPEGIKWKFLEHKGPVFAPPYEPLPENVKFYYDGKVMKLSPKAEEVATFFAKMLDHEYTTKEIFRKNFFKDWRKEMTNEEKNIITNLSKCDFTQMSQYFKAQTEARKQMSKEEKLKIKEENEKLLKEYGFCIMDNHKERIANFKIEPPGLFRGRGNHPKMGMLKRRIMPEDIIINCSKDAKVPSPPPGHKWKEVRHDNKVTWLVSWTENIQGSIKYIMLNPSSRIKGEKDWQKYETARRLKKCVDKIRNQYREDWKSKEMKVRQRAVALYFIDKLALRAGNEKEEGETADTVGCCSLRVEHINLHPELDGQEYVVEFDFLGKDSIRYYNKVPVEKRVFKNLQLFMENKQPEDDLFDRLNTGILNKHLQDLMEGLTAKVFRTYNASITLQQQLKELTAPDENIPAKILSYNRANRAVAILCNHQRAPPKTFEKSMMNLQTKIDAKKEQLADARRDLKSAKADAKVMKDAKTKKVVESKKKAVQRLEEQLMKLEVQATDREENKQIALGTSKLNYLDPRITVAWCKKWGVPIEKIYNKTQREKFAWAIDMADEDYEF
In short: (§2)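 Baculovirus-expressed human recombinant top1 was incubated with a 161 bp PvuII/HindIII fragment of pBluescript SK(-), 3'-end-labeled at the HindIII site with [α-32P]-dCTP (about 50 000 dpm per reaction), and drug up to 100 μM, for 30 min at 22 °C. Reactions were stopped with 0.5% SDS final. Products ran on denaturing 16% polyacrylamide/7 M urea gels at 51 °C. Cleavage was scored semiquantitatively (+, ++, +++) against the parent lead.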

[11] = molecular target: T1, DNA topoisomerase 1 (Homo sapiens); test: DNA topoisomerase I mediated cleavage activity tested up to a concentration of 100 uM; Same activity as compound 1; in short: as §2
[12] = molecular target: T1, DNA topoisomerase 1 (Homo sapiens); test: DNA topoisomerase I mediated cleavage activity tested up to a concentration of 100 uM; week activity; in short: as §2
[13] = molecular target: T1, DNA topoisomerase 1 (Homo sapiens); test: DNA topoisomerase I mediated cleavage activity tested up to a concentration of 100 uM; Active or inactive; in short: as §2
[14] = molecular target: T1, DNA topoisomerase 1 (Homo sapiens); test: DNA topoisomerase I mediated cleavage activity tested up to a concentration of 100 uM; in short: as §2

| SMILES | GI50 [1] [nM] | GI50 [2] [nM] | MGM [3] | GI50 [4] [nM] | GI50 [5] [nM] | GI50 [6] [nM] | GI50 [7] [nM] | GI50 [8] [nM] | GI50 [9] [nM] | Activity [10] | Activity [11] | Activity [12] | Activity [13] | Activity [14] |
| --- | --- | --- | --- | --- | --- | --- | --- | --- | --- | --- | --- | --- | --- | --- |
| COC(=O)CCCN1C(=O)c2cc(OC)c(OC)cc2[C@H]2C(=O)c3cc4c(cc3[C@H]21)OCO4 | 240 | 340 | 1.48 | 530 | 820 | 2430 | 2890 | 710 | 630 | – | – | – | – | – |
| COc1cc2c(cc1OC)[C@H]1C(=O)c3cc4c(cc3[C@H]1N(CC#N)C2=O)OCO4 | 410 | 600 | 3.28 | 1730 | 5420 | 2020 | 9040 | 2120 | 850 | – | – | – | – | – |
| CCCCN1C(=O)c2cc(OC)c(OC)cc2[C@H]2C(=O)c3cc4c(cc3[C@H]21)OCO4 | – | 110 | 2.14 | 610 | 450 | 1400 | 1600 | 320 | – | – | – | – | – | – |
| CCCN1Cc2cc(OC)c(OC)cc2[C@@H]2[C@H]1c1cc3c(cc1[C@@H]2O)OCO3 | – | 17800 | 20.9 | 18700 | 16000 | 6300 | 5800 | 21700 | 33900 | – | – | – | – | – |
| COc1cc2c(cc1OC)[C@H]1C(=O)c3cc4c(cc3[C@H]1N(CC(F)(F)F)C2=O)OCO4 | 7870 | 14400 | 6.6 | 4120 | 34000 | 7960 | 7600 | 7630 | 7500 | – | – | – | – | – |
| CCCC[n+]1cc2cc(OC)c(OC)cc2c2c1-c1cc3c(cc1C2)OCO3.[Cl-] | 430 | 1580 | 1.31 | 510 | 3060 | 280 | 1370 | 2160 | 2690 | Greater activity than compound 1 | – | – | – | – |
| COc1cc2c(cc1OC)[C@H]1C(=O)c3cc4c(cc3[C@H]1N(CCCCl)C2=O)OCO4 | 20 | 160 | 0.11 | 20 | 80 | 360 | 330 | 20 | 30 | – | – | – | – | – |
| COc1cc2c(cc1OC)[C@H]1C(=O)c3c(ccc4ccccc34)[C@H]1N(CCCBr)C2=O | 2350 | 4020 | 2.95 | 2390 | 1440 | 1970 | 2250 | – | 2460 | – | – | – | – | – |
| COc1cc2c(cc1OC)[C@H]1C(=O)c3cc4c(cc3[C@H]1N(Cc1ccccc1)C2=O)OCO4 | 390 | 540 | 1.18 | 1840 | 2930 | 7170 | – | 380 | 550 | – | – | – | – | – |
| COc1cc2c(cc1OC)[C@H]1C(=O)c3c(ccc4ccccc34)[C@H]1N(CCCCl)C2=O | 11600 | 6520 | 4.22 | 3730 | 2760 | 1930 | 2480 | 14700 | 5490 | – | – | – | – | – |
| CC[n+]1cc2cc(OC)c(OC)cc2c2c1-c1cc3c(cc1C2)OCO3.[Cl-] | – | – | 13 | – | – | – | – | – | – | – | Same activity as compound 1 | – | – | – |
| CCCN1C(=O)c2cc(OC)c(OC)cc2[C@H]2C(=O)c3cc4c(cc3[C@H]21)OCO4 | 430 | 390 | 0.69 | 260 | 590 | 920 | 1100 | 440 | 310 | – | – | – | – | – |
| COc1cc2c(cc1OC)[C@H]1C(=O)c3cc4c(cc3[C@H]1N(CCCN=[N+]=[N-])C2=O)OCO4 | 250 | 400 | 0.69 | 290 | 360 | 1270 | 1270 | 330 | 330 | – | – | week activity | – | – |
| C/C=C(/C=O)CCN1C(=O)c2cc(OC)c(OC)cc2[C@H]2C(=O)c3cc4c(cc3[C@H]21)OCO4 | 140 | 250 | 0.95 | 150 | 300 | 7120 | 4460 | 210 | 220 | – | – | – | – | – |
| CCC[n+]1cc2cc(OC)c(OC)cc2c2c1-c1cc3c(cc1C2)OCO3.[Cl-] | 640 | 3550 | 4.1 | 2190 | 3980 | 1000 | 3370 | 1080 | 10500 | Greater activity than compound 1 | – | – | – | – |
| CCOC(=O)CCCN1C(=O)c2cc(OC)c(OC)cc2[C@H]2C(=O)c3cc4c(cc3[C@H]21)OCO4 | 2070 | 1810 | 7.76 | 3040 | 2220 | 22000 | 16500 | – | 3070 | – | – | – | – | – |
| CCN1C(=O)c2cc(OC)c(OC)cc2[C@H]2C(=O)c3cc4c(cc3[C@H]21)OCO4 | – | – | 0.81 | – | – | – | – | – | – | – | – | – | inactive | – |
| COc1cc2c(cc1OC)[C@H]1C(=O)c3cc4c(cc3[C@H]1N(CCCBr)C2=O)OCO4 | 30 | 70 | 0.12 | 50 | 120 | 400 | 150 | 40 | 30 | – | Same activity as compound 1 | – | – | – |
| C=CCN1C(=O)c2cc(OC)c(OC)cc2[C@H]2C(=O)c3cc4c(cc3[C@H]21)OCO4 | – | – | 0.98 | – | – | – | – | – | – | – | – | – | – | 0 |
| COc1cc2c3c(n(C)c(=O)c2cc1OC)-c1cc2c(cc1C3=O)OCO2 | – | – | 20 | – | – | – | – | – | – | – | Same activity as compound 1 | – | – | – |

Reference: ChEMBL document CHEMBL1135987, “Synthesis of new dihydroindeno[1,2-c]isoquinoline and indenoisoquinolinium chloride topoisomerase I inhibitors having high in vivo anticancer activity in the hollow fiber animal model” (2002)
